We go through 60 molecules from PubChem BioAssay AID488779 (The Scripps Research Institute Molecular Screening Center, 2010).

The term inhibition denotes the change of the read-out against control, counted positive when it falls.

The target of the test is Steroidogenic factor 1 (Homo sapiens) (UniProt Q13285). Kind of test: nuclear receptor SF-1 transcriptional inhibitors – cell-based, luminescence, powder samples, single concentration, selectivity assay for LRH1 inverse agonist project, confirmation (AID 488779). The conditions noted are these: HEK293T SF-1 5xSFRE luciferase reporter, 20 h; at 5 µM; stronger effect = higher value. The gist of the method: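 Assay system – HEK293T cells with SF-1 and SFRE-luciferase reporter · Dosing – single nominal dose of 5 µM test compound · Timing – 20 h compound exposure · Detection – luciferase luminescence · Read-out basis – percent inhibition of luminescence from average fold change versus DMSO-treated cells · Benchmarks – DMSO-treated cells as vehicle reference · Replicates – triplicate wells per compound, averaged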

The source made the active and inactive calls.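 Rule for the calls: active = SF-1 luciferase reporter signal in cells inhibited by more than 25%; inactive = the rest.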

Chain of Steroidogenic factor 1 (Homo sapiens) (Q13285 whole entry, looked up): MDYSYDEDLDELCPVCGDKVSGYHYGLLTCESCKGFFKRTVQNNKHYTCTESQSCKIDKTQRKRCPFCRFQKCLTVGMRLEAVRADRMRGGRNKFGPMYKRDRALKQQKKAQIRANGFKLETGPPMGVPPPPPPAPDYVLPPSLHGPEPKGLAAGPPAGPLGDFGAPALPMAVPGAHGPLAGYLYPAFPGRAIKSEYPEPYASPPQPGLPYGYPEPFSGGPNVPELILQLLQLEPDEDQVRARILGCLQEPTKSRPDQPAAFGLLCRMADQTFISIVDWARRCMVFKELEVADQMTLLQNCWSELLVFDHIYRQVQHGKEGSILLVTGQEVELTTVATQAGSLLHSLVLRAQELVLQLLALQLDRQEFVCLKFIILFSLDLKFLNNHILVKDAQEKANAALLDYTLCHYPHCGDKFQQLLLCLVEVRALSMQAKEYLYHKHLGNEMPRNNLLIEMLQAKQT

Turning to `O=c1cc(N2CCN(c3ccnc4cc(Cl)ccc34)CC2)[nH]c(=O)n1C1CCCCC1`, the inhibition was 11% (inactive). The result for `COc1ccc(N2CCN(c3cc(=O)n(C4CCCCC4)c(=O)[nH]3)CC2)cc1` reads 5% (inactive); that for `O=c1cc(N2CCN(c3cccc(C(F)(F)F)c3)CC2)[nH]c(=O)n1C1CCCCC1`, -1% (inactive); that for `O=c1cc(N2CCN(c3cccc(F)c3)CC2)[nH]c(=O)n1C1CCCCC1`, -112% (inactive). For `O=c1cc(N2CCN(c3ncccc3C(F)(F)F)CC2)[nH]c(=O)n1C1CCCCC1`, the inhibition was 5% (inactive).

In the case of `O=c1cc(N2CCN(c3ncccc3Cl)CC2)[nH]c(=O)n1C1CCCCC1`, the inhibition is 13% (inactive). Take `Cc1ccc(C)n1CCN1CCN(c2cc(=O)n(C3CCCCC3)c(=O)[nH]2)CC1`: the inhibition was 7% (inactive).

As to `CCn1c(=O)cc(N2CCN(c3cccc(C(F)(F)F)c3)CC2)[nH]c1=O`, the inhibition was -81% (inactive).

Regarding `O=c1cc(N2CCN(c3ccccc3C(F)(F)F)CC2)[nH]c(=O)n1C1CCCCC1`, the inhibition was 5% (inactive).

Turning to `O=c1cc(N2CCN(c3ccc(F)cc3F)CC2)[nH]c(=O)n1C1CCCCC1`, the inhibition was -49% (inactive). For `O=c1cc(N2CCN(c3cccc(Br)c3)CC2)[nH]c(=O)n1C1CCCCC1`, the inhibition was -23% (inactive). On to `O=c1cc(N2CCCC2)[nH]c(=O)n1C1CCCCC1`, for which the inhibition is 5% (inactive). The result for `COC(=O)C1CCN(c2cc(=O)n(C3CCCCC3)c(=O)[nH]2)CC1` reads 6% (inactive). To `CCN1CCN(c2cc(=O)n(C3CCCCC3)c(=O)[nH]2)CC1` belongs 5% (inactive); to `O=c1cc(N2CCN(Cc3ccc(Cl)cc3)CC2)[nH]c(=O)n1C1CCCCC1`, -4% (inactive). The result for `O=c1cc(N2CCN(c3cccc(C(F)(F)F)n3)CC2)[nH]c(=O)n1C1CCCCC1` reads 9% (inactive); that for `O=C(c1ccccc1)N1CCN(c2cc(=O)n(C3CCCCC3)c(=O)[nH]2)CC1`, 2% (inactive). As to `O=c1cc(N2CCN(c3ccc(C(F)(F)F)cc3)CC2)[nH]c(=O)n1C1CCCCC1`, the inhibition is 1% (inactive). To `O=c1cc(N2CCN(c3nc(-c4ccccc4)ns3)CC2)[nH]c(=O)n1C1CCCCC1` belongs 1% (inactive). To `O=c1cc(N2CCN(C(c3ccccc3)c3ccccc3)CC2)[nH]c(=O)n1C1CCCCC1` belongs -8% (inactive). Regarding `O=c1cc(N2CCC(Cc3ccccc3)CC2)[nH]c(=O)n1C1CCCCC1`, the inhibition is 9% (inactive). To `O=c1cc(N2CCCCC2)[nH]c(=O)n1C1CCCCC1` belongs 23% (inactive). The result for `CCn1c(=O)cc(N2CCN(c3cccc(Cl)c3)CC2)[nH]c1=O` reads -10% (inactive); that for `CCOC(=O)N1CCN(c2cc(=O)n(C3CCCCC3)c(=O)[nH]2)CC1`, 19% (inactive); that for `CC1CCN(c2cc(=O)n(Cc3ccc(F)cc3)c(=O)[nH]2)CC1`, 0% (inactive). The result for `O=c1cc(N2CCN(c3ccccn3)CC2)[nH]c(=O)n1C1CCCCC1` reads -7% (inactive); that for `Cc1ccc(Cl)cc1N1CCN(c2cc(=O)n(C3CCCCC3)c(=O)[nH]2)CC1`, -12% (inactive); that for `C=CCN1CCN(c2cc(=O)n(C3CCCCC3)c(=O)[nH]2)CC1`, -13% (inactive). Consider `CCn1c(=O)cc(N2CCN(c3ccccc3)CC2)[nH]c1=O`, for which the inhibition was 7% (inactive). Take `N#CCn1c(N2CCN(c3cccc(C(F)(F)F)c3)CC2)cc(=O)n(C2CCCCC2)c1=O`: the inhibition was 4% (inactive). The result for `O=c1cc(N2CCN(c3nccc4occc34)CC2)[nH]c(=O)n1C1CCCCC1` reads -14% (inactive); that for `CC(C)Cn1c(=O)cc(N2CCN(c3cccc(C(F)(F)F)c3)CC2)[nH]c1=O`, -95% (inactive). On to `O=c1cc(N2CCN(c3ccccc3)CC2)[nH]c(=O)n1C1CCCCC1`, for which the inhibition was -3% (inactive). The result for `O=c1cc(N2CCN(c3ccccc3)CC2)[nH]c(=O)n1Cc1ccc(F)cc1` reads -18% (inactive); that for `C=CCn1c(N2CCN(c3cccc(C(F)(F)F)c3)CC2)cc(=O)n(C2CCCCC2)c1=O`, -24% (inactive).

Take `O=c1cc(N2CCN(c3cccc(C(F)(F)F)c3)CC2)n(Cc2ccccc2)c(=O)n1C1CCCCC1`: the inhibition is 3% (inactive). Regarding `O=c1cc(N2CCN(c3ccccc3Cl)CC2)[nH]c(=O)n1C1CCCCC1`, the inhibition was -19% (inactive). The result for `O=c1cc(N2CCc3ccccc32)[nH]c(=O)n1C1CCCCC1` reads 23% (inactive). In the case of `O=c1cc(N2CCN(c3cccc(Cl)c3Cl)CC2)[nH]c(=O)n1C1CCCCC1`, the inhibition is 3% (inactive). The result for `O=c1cc(N2CCOCC2)[nH]c(=O)n1C1CCCCC1` reads 0% (inactive); that for `CCn1c(=O)cc(N2CCN(C(=O)c3ccco3)CC2)[nH]c1=O`, 30%. As to `O=c1cc(N2CCN(CCN3CCOCC3)CC2)[nH]c(=O)n1C1CCCCC1`, the inhibition was 9% (inactive). The result for `CC1CCN(c2cc(=O)n(C3CCCCC3)c(=O)[nH]2)CC1` reads -5% (inactive); that for `O=c1cc(N2CCN(c3cccc(Cl)n3)CC2)[nH]c(=O)n1C1CCCCC1`, -3% (inactive); that for `O=c1cc(N2CCN(c3cccc(C(F)(F)F)c3)CC2)[nH]c(=O)n1Cc1ccccc1`, 1% (inactive). The result for `O=c1cc(N2CCN(Cc3ccc4c(c3)OCO4)CC2)[nH]c(=O)n1C1CCCCC1` reads 24%; that for `O=c1cc(N2CCN(c3cccc(Cl)c3)CC2)[nH]c(=O)n1C1CCCCC1`, 5% (inactive); that for `O=c1cc(N2CCN(c3cc(C(F)(F)F)ccn3)CC2)[nH]c(=O)n1C1CCCCC1`, -83% (inactive). The result for `O=C(c1ccco1)N1CCN(c2cc(=O)n(C3CCCCC3)c(=O)[nH]2)CC1` reads 6% (inactive); that for `O=c1cc(N2CCN(c3cc(Cl)cc(Cl)c3)CC2)[nH]c(=O)n1C1CCCCC1`, -9% (inactive); that for `O=c1cc(N2CCN(C3CCCCC3)CC2)[nH]c(=O)n1C1CCCCC1`, 9% (inactive). For `O=c1cc(N2CCN(c3ccc(F)cc3)CC2)[nH]c(=O)n1C1CCCCC1`, the inhibition is -2% (inactive). As to `CCn1c(=O)cc(N2CCN(Cc3ccccc3)CC2)[nH]c1=O`, the inhibition was 27%. Turning to `Cn1c(=O)cc(N2CCN(c3cccc(Cl)c3)CC2)[nH]c1=O`, the inhibition was -2% (inactive). Regarding `C=CCn1c(=O)cc(N2CCN(c3cccc(C(F)(F)F)c3)CC2)[nH]c1=O`, the inhibition is -164% (inactive). Turning to `Cn1c(=O)cc(N2CCN(c3ccc(F)cc3)CC2)[nH]c1=O`, the inhibition was -2% (inactive). The result for `Cc1cc(C)cc(N2CCN(c3cc(=O)n(C4CCCCC4)c(=O)[nH]3)CC2)c1` reads -4% (inactive); that for `O=c1cc(N2CCN(c3cccc(C(F)(F)F)c3)CC2)[nH]c(=O)n1-c1ccccc1`, -3% (inactive). The result for `O=c1cc(N2CCN(c3cccc(Cl)c3)CC2)[nH]c(=O)[nH]1` reads 2% (inactive); that for `CCn1c(=O)cc(N2CCN(c3ccc(F)cc3)CC2)[nH]c1=O`, 10% (inactive).
